Tests used:
[1] = biological target: T1, Adenosine receptor A2b (Homo sapiens, UniProt P29275); assay: Displacement of [3H]OSIP339391 from human recombinant Adenosine A2B receptor expressed in HEK293 cells after 60 mins; type: cell-based
T1 sequence (P29275 whole entry): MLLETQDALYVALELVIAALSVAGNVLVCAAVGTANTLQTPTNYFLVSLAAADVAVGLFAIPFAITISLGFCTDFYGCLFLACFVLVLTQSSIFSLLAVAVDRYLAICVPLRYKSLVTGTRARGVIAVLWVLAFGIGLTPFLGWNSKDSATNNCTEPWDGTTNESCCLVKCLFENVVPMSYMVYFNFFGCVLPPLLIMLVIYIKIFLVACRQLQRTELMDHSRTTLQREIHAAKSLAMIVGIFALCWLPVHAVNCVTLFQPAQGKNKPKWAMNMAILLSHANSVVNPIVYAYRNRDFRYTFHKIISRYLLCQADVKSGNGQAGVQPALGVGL

[2] = biological target: T2, Adenosine receptor A3 (Homo sapiens) (UniProt P0DMS8); assay: Displacement of [3H]NECA from human Adenosine A3 receptor expressed in HeLa cells at 1 uM after 180 mins
T2 sequence (whole entry): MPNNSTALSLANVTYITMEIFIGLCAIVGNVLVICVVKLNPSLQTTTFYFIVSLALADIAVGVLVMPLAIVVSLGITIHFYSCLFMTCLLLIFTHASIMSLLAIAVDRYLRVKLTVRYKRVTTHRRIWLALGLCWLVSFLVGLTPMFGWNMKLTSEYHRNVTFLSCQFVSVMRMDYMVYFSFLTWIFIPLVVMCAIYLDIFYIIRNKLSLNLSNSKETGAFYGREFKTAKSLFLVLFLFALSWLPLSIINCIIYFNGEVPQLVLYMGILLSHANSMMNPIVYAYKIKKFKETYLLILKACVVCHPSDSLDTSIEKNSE

[3] = biological target: T3, Adenosine receptor A2b (Homo sapiens) (UniProt P29275); assay: Antagonist activity at human Adenosine A2B receptor expressed in HEK293 cells assessed as inhibition of NECA-induced cAMP production preincubated for 15 mins followed by NECA addition measured after 15 mins by enzyme immunoassay; type: functional, cell-based
T3 sequence (whole entry): T1 sequence (P29275 whole entry)
Summary of the method: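 HEK293 cells seeded at 10000 cells/well and grown at 37 °C, 5% CO2 in EMEM F-12 with 10% FCS and 1% L-glutamine. After washing, cells were preincubated 15 min at 37 °C with compound and 30 µM rolipram in EMEM-F12/25 mM HEPES pH 7.4. NECA was then added for 15 min at 37 °C. cAMP was read by enzyme immunoassay after kit lysis; n = 3, each in duplicate.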

[4] = biological target: Adenosine receptor A2a (Homo sapiens) (UniProt P29274); assay: Displacement of [3H]ZM241385 from human Adenosine A2A receptor expressed in HeLa cells at 1 uM after 30 mins; type: cell-based
Summary of the method: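 Membranes from HeLa cells expressing human A2A were labelled with 3 nM [3H]ZM241385, with non-specific binding defined by 50 µM NECA, and incubated at 25 °C for 30 min. The value is percent displacement of specific binding at 1 µM test compound (n = 2).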

[5] = biological target: T4, Adenosine receptor A1 (Homo sapiens) (UniProt P30542); assay: Displacement of [3H]DPCPX from human Adenosine A1 receptor expressed in CHO cells at 1 uM after 60 mins; type: cell-based
T4 sequence (whole entry): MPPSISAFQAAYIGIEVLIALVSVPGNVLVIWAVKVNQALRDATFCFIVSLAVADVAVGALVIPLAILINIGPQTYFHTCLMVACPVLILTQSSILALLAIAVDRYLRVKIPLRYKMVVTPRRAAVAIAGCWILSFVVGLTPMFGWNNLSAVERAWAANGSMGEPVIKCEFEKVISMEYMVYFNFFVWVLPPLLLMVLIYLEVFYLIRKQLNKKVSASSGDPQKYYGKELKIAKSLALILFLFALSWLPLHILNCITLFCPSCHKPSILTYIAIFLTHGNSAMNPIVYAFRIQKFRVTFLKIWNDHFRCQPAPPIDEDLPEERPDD
Summary of the method: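 Competition binding on membranes from CHO cells expressing human A1, labelled with 2 nM [3H]DPCPX. Non-specific binding was defined with 10 µM R-PIA, and incubation was at 25 °C for 60 min. The value is percent inhibition of specific binding at 1 µM test compound (n = 2, average).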

[6] = biological target: T3, Adenosine receptor A2b (Homo sapiens); assay: Displacement of [3H]DPCPX from human Adenosine A2B receptor expressed in HEK293 cells at 1 uM after 30 mins; type: cell-based
Summary of the method: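 Membranes from HEK-293 cells expressing human A2B were labelled with 35 nM [3H]DPCPX, with non-specific binding defined by 400 µM NECA, and incubated at 25 °C for 30 min.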

[7] = biological target: T5, Adenosine receptor A3 (Homo sapiens, UniProt P0DMS8); assay: Displacement of [3H]NECA from human Adenosine A3 receptor expressed in HeLa cells after 180 mins
T5 sequence (P0DMS8 whole entry): T2 sequence (whole entry)

[8] = biological target: T1, Adenosine receptor A2b; assay: Displacement of [3H]DPCPX from human Adenosine A2B receptor expressed in HEK293 cells after 30 mins; type: cell-based

Sequence of Adenosine receptor A2a (Homo sapiens) (P29274 whole entry): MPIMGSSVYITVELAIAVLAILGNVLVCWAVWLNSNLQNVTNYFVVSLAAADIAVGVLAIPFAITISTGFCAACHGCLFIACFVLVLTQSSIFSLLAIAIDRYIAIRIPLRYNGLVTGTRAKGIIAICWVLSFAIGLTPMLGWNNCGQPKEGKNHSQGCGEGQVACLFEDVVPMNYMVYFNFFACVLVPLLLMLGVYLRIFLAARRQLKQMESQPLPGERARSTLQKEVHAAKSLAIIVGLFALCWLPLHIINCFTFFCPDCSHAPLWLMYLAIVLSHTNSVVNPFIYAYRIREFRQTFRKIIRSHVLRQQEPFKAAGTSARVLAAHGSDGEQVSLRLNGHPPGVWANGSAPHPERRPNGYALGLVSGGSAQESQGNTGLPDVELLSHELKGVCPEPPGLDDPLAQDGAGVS

Ki [1] [nM]	Activity [2] [%]	Kb [3] [nM]	Activity [4] [%]	Activity [5] [%]	Activity [6] [%]	Ki [7] [µM]	Ki [8] [nM]	Compound
0.5								CC(=O)NCCNc1nc(-c2ccccc2)nc2nc(C(=O)N3CCN(CCCc4ccccc4)CC3)[nH]c12
	2	27	25	20				CC1=C(C(=O)OC(C)C)C(c2ccco2)n2c(nc3ccccc32)N1 (racemic)
			2	2	8	4.61		CCOC(=O)C1=C(C)Nc2nccn2C1c1cccs1 (racemic)
	2	266	5	2			55.6	CC1=C(C(=O)OC(C)C)C(c2ccco2)n2ncnc2N1 (racemic)

Reference: ChEMBL document CHEMBL3784997 (J Med Chem, 2016)
